Source: the EternaBench riboswitch data

Key:
MS2 coat protein [1] = experiment: apparent Kd, MS2 coat protein; higher = weaker binding; RNA-MaP array
How it was run: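 The designed RNAs, transcribed from sequenced DNA templates on an Illumina sequencing chip, were incubated with fluorescently labeled MS2 coat protein at room temperature. Protein ranged from 1.5 nM to 3 μM, with 0.8–1.5 h incubation at the lowest and 10–20 min at the highest concentrations, in Tris-HCl pH 7.5 buffer with KCl, MgCl2, BSA, DTT, tRNA and Tween20, with or without input ligand. The median of per-cluster binding-curve fits gives the apparent Kd, and designs measured on fewer than 10 clusters were excluded.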

MS2 coat protein [2] = experiment: apparent Kd, MS2 coat protein; higher = weaker binding; RNA-MaP array; FMN 200 µM where present
How it was run: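 The apparent Kd is the median of filtered binding-curve fits, one per cluster, to green signal normalised to red-channel RNA signal and control-cluster median Fmax. The clusters were on Illumina sequencing chips, and stalled E. coli RNA polymerase had transcribed the designs on them. Titration used SNAP-549-labelled MS2 coat protein from 0.7 or 1.5 nM, doubling to 3 µM, without and then with constant ligand, in 100 mM Tris-HCl pH 7.5, 80 mM KCl, 4 mM MgCl2, BSA, DTT, yeast tRNA and Tween-20.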

[3] = designed as: OFF switch for flavin mononucleotide, no ligand
[4] = ligand present: flavin mononucleotide, designed as: OFF switch for flavin mononucleotide
[5] = designed as: ON switch for flavin mononucleotide, no ligand
[6] = ligand present: flavin mononucleotide, designed as: ON switch for flavin mononucleotide

AGGAGCGGAAUAGGAUAUUGUAGAUAUAUCAAACAAGAAGGAUUAGCUAACAUGAGGAUCACCCAUGUGGGAUCAAACUCACUC
apparent Kd (MS2 coat protein [1]; [3]): 82.7 nM | apparent Kd (MS2 coat protein [1]; [4]): 127 nM

AGGCACCAGAGAGGAUAUUAGGACAGCGAACAUGAGGAUCACCCAUGUAUGUUUGUUAGGCGAGCUAAGAAGGCUCCACGGGUU
apparent Kd (MS2 coat protein [1]; [3]): 6.9 nM | apparent Kd (MS2 coat protein [1]; [4]): 6.73 nM

AGGCGCAACGUAGGAUAUACCGGCAUUGUCCAAGUAGAAGGACGUUGUGAUCGCUAGGUAACAUGAGGAUCACCCAUGUCUUAC
apparent Kd (MS2 coat protein [1]; [5]): 6.96 nM | apparent Kd (MS2 coat protein [1]; [6]): 5.8 nM

AGGUGUCCAGGAGGAUAUGAUUGCAACACGCCCUCAGAAGGCCUUAUAUACAAAGCAUACAUGAGGAUCACCCAUGUAAUUGGA
apparent Kd (MS2 coat protein [1]; [5]): 8.74 nM | apparent Kd (MS2 coat protein [1]; [6]): 9.11 nM

AUAAAAGACAUGAGGAUCACCCAUGUAGCUCCUCGGUCUUCGAGAAGGUUCUUGCCCAGAGCGUGAAAGGAUAUCGCAUAUAUC
apparent Kd (MS2 coat protein [1]; [3]): 353 nM | apparent Kd (MS2 coat protein [1]; [4]): 448 nM

AUAAAAUGCUUAGGAUAUGUAACAGCAUGCACAUGAGGAUCACCCAUGUUAUAUUUAGUGGAAUGACAGAAGGAAGUAGAGACU
apparent Kd (MS2 coat protein [1]; [5]): 18.6 nM | apparent Kd (MS2 coat protein [1]; [6]): 13.5 nM

AUAAAUAAUUCAGGAUAUUGCGAUCAAACAACAUGAGGAUCACCCAUGUCCGUAAACACAACAAGCAAGAAGGGAAAGAAUCAA
apparent Kd (MS2 coat protein [1]; [5]): 24.6 nM | apparent Kd (MS2 coat protein [1]; [6]): 14.6 nM

AUAACGACUUCAGGAUAUCUAAUAUGGCCUAUAUGCUGAAAACAUGAGGAUCACCCAUGUCAAGGAGAGAAGGGAAGACAAACA
apparent Kd (MS2 coat protein [1]; [3]): 13.3 nM | apparent Kd (MS2 coat protein [1]; [4]): 10.2 nM

AUAAUCAAAGGAUAUGGCUAAGCACACAUGAGGAUCACCCAUGUGAUCGUUCGUACAGUUCCAGAAGGUUGGUCCA
apparent Kd (MS2 coat protein [1]; [3]): 15 nM | apparent Kd (MS2 coat protein [1]; [4]): 13.3 nM

AUACGAGCCAAGAAGGAGGGAGAUCCUGCAGUCCUAGGAUAUUGGCCACAAUCGGCGGACGACAUGAGGAUCACCCAUGUCCCG
apparent Kd (MS2 coat protein [1]; [5]): 41.8 nM | apparent Kd (MS2 coat protein [1]; [6]): 16 nM

AUACGGCGGUAAAAUCAGAGAGUAAAAGAUACCAGCAAUAAUAAAUGCCCUUGGCAGCUUCUGACAUGAGGAUCACCCAUGUAAA
apparent Kd (MS2 coat protein [1]; designed as: OFF switch for theophylline, no ligand): 15.3 nM | apparent Kd (MS2 coat protein [1]; ligand present: theophylline, designed as: OFF switch for theophylline): 29.1 nM

AUAUUCGUUCAGGAUAUGUUAAGCUCACGCCUAACAGAAGGGAAUACAUGAGGAUCACCCAUGUGGUGAUGGGA
apparent Kd (MS2 coat protein [1]; [3]): 498 nM | apparent Kd (MS2 coat protein [1]; [4]): 426 nM

AUCAAUAAUGUUAGGAUAUCUAGCUAUUUUAUGGUAGAGAAGGAACAUGAGGAUCACCCAUGUUGAGCUAUAUU
apparent Kd (MS2 coat protein [1]; [3]): 8.45 nM | apparent Kd (MS2 coat protein [1]; [4]): 8.82 nM

UUUUACAUAGGAUAUAGUUUGUUGUACAUGAGGAUCACCCAUGUUUUUGUUUGUGCUUUUCUAGAAGGAUGUUUCU
apparent Kd (MS2 coat protein [2]; [3]): 29.2 nM | apparent Kd (MS2 coat protein [2]; [4]): 25.4 nM

UUUUACGCAGGAUAUACAUUUUUUUUAUUAUCCUCAUUAUUACAUGAGGAUCACCCAUGUAGAAGGGCGAUUUU
apparent Kd (MS2 coat protein [2]; [3]): 75.7 nM | apparent Kd (MS2 coat protein [2]; [4]): 99.7 nM

UUUUACGUAGGAUAUACAUUUUUUUUAUUAUUUUCAUUAUUACAUGAGGAUCACCCAUGUAGAAGGACGAUUUU
apparent Kd (MS2 coat protein [2]; [3]): 22.8 nM | apparent Kd (MS2 coat protein [2]; [4]): 22 nM

UUUUCACAUGAGGAUCACCCAUGUGAGGAUAUGGAGCGCGACCGCGCGGUCGCGUACACCAGAAGGCGCAUGAU
apparent Kd (MS2 coat protein [2]; [3]): 30.5 nM | apparent Kd (MS2 coat protein [2]; [4]): 36.6 nM

UUUUUACAUGAGGAUCACCCAUGUCAGGAUAUUCUUAUAUUUUAUUAUUUUAUUUUUUGAAGAAGGGACUAUUA
apparent Kd (MS2 coat protein [2]; [3]): 118 nM | apparent Kd (MS2 coat protein [2]; [4]): 70.5 nM

UUUUUAUUUAUAGGAUAUGGAAACAUGAGGAUCACCCAUGUAUGAUAAGAUAAAUUAUGAUGUGGCCAGAAGGAUAUUAUUUUU
apparent Kd (MS2 coat protein [2]; [5]): 31.3 nM | apparent Kd (MS2 coat protein [2]; [6]): 43.7 nM

UUUUUAUUUGCAGGAUAUUGUUUUUUAUUACUUCAAGAAGGGCAUUACAUGAGGAUCACCCAUGUCAUCCUAUGGUUUACUAGU
apparent Kd (MS2 coat protein [2]; [3]): 10.6 nM | apparent Kd (MS2 coat protein [2]; [4]): 10.4 nM

UUUUUAUUUGUAGGAUAUGGAGACAUGAGGAUCACCCAUGUAUGAUAAGAUAAAUUAUGAUGUGGCCAGAAGGAUAUUAUUUUU
apparent Kd (MS2 coat protein [2]; [5]): 87.1 nM | apparent Kd (MS2 coat protein [2]; [6]): 119 nM

UUUUUGUCAGGAUAUGAGUAGUAGAACAAUAGUACUACUACUCAGAAGGGACAUGAGGAUCACCCAUGUUCCUC
apparent Kd (MS2 coat protein [2]; [3]): 15.2 nM | apparent Kd (MS2 coat protein [2]; [4]): 54.1 nM

UUUUUGUCAGGAUAUGAUUAGAUCUACUUCGGUAGAUCUAAUCAGAAGGGACAUGAGGAUCACCCAUGUAGUUU
apparent Kd (MS2 coat protein [2]; [3]): 36.5 nM | apparent Kd (MS2 coat protein [2]; [4]): 141 nM

UUUUUGUGAGGAUAUCAGUAGUAGAACAAUAGUACUACUACUGAGAAGGCACAUGAGGAUCACCCAUGUUCUUC
apparent Kd (MS2 coat protein [2]; [3]): 29 nM | apparent Kd (MS2 coat protein [2]; [4]): 133 nM

UUUUUGUGAGGAUAUCAGUAGUAGAACAAUAGUACUACUACUGAGAAGGUACAUGAGGAUCACCCAUGUUCCUC
apparent Kd (MS2 coat protein [2]; [3]): 19.4 nM | apparent Kd (MS2 coat protein [2]; [4]): 23.7 nM

UUUUUGUGAGGAUAUUAGUAGUAAAUGAAUAAAAUUAUUACUGAGAAGGCACAUGAGGAUCACCCAUGUUCCUU
apparent Kd (MS2 coat protein [2]; [3]): 15.1 nM | apparent Kd (MS2 coat protein [2]; [4]): 71.8 nM

UUUUUUUGCUGAGGAUAUAGCGCGCGUUUUGCGCUAGAAGGCAGACAUGUGGUUCACCCAUGUACAUGAGGAUCACCCAUGUUA
apparent Kd (MS2 coat protein [2]; [5]): 552 nM | apparent Kd (MS2 coat protein [2]; [6]): 301 nM
